System: MS2 coat protein
Assay: apparent Kd, MS2 coat protein; higher = weaker binding; RNA-MaP array
How it was run: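 On an Illumina sequencing chip, sequenced DNA templates served for transcription of the designed RNAs, which were then bound at room temperature by fluorescently labeled MS2 coat protein at 1.5 nM to 3 μM, with or without input ligand. Apparent Kd is the median of the fits to each cluster's binding curve. Only designs measured on at least 10 clusters were kept.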

[1] = designed as: ON switch for flavin mononucleotide, no ligand
[2] = ligand present: flavin mononucleotide, designed as: ON switch for flavin mononucleotide
[3] = designed as: OFF switch for flavin mononucleotide, no ligand
[4] = ligand present: flavin mononucleotide, designed as: OFF switch for flavin mononucleotide
[5] = designed as: ON switch for theophylline, no ligand
[6] = ligand present: theophylline, designed as: ON switch for theophylline
[7] = designed as: ON switch for tryptophan, no ligand
[8] = ligand present: tryptophan, designed as: ON switch for tryptophan

Question: With “GCCCAUUAAGACAUGAGGAUCACCCAUGUCACCGGGUAUGCCAGAAGGCUCUUAUAGAAGUAACGAGAGGAUAUGGGUGCUACU” as the sequence, how does the “apparent Kd” value [1] read?
Answer: 0.0233 µM

Question: What about the “apparent Kd” value [2] of the same sequence?
Answer: 0.0138 µM

Question: What does the source list for “UAUAGGACUUAAGGAUAUGGCACCGGUGUCCCGCCAGAAGGUAAGGACCACACAUGAGGAUCACCCAUGUUCUCGAGAAUGGGA”?
Answer: apparent Kd [1]: 0.145 µM; apparent Kd [2]: 0.112 µM

Question: Which results are given for “CACCGGAAUGGAGGAUAUCCUACACAUGAGGAUCACCCAUGUUAUUUAUAGCUAUUAAAAGUUCGGGAGAAGGCCAAGCGAUUC”?
Answer: apparent Kd [1]: 0.0287 µM; apparent Kd [2]: 0.0132 µM

Question: Which “apparent Kd” value [3] does the source give for “GCAAAGUAAGAAGGAUAUGCGUCCGGUGAACAACAACGCGAUCGAACAUGAGGAUCACCCAUGUCGCAGAAGGUCUGAGAAUUC” here?
Answer: 0.0274 µM

Question: And the “apparent Kd” value [4]?
Answer: 0.0403 µM

Question: How did the “apparent Kd” value [3] turn out when “UCCCUGCAAGGAUAUACAUGAGGAUCACCCAUGUUUACACACGAAAAUUUGGAGAUAGGUAGAAGGUGCAUUUU” was run?
Answer: 0.0126 µM

Question: And the “apparent Kd” value [4]?
Answer: 0.0118 µM

Question: “GACUACCAGGAAGGAUAUGCCUAUAACUGAAAGACAUGAGGAUCACCCAUGUAUUGGGCGAACCUGCAGAAGGUCCGACUAGAC” was tested. Which “apparent Kd” value [3] did it give?
Answer: 0.0406 µM

Question: What about the “apparent Kd” value [4] of the same sequence?
Answer: 0.0412 µM

Question: Which results are given for “AUGAGUGGCCUGACAUGAGGAUCACCCAUGUCAAAUAAUGCAAGAAGGGACCUUUAUUCAAGGUGUCAGGAUAUUGAUUAAACC”?
Answer: apparent Kd [1]: 0.0158 µM; apparent Kd [2]: 0.0129 µM

Question: “AAACACUCAUAAGGAUAUGCAGCGCUUAGACAUGAGGAUCACCCAUGUGAUGCAGGGAAGUCCCGGCAGAAGGUAAGUAAGUAC” was tested. Which “apparent Kd” value [1] did it give?
Answer: 0.0144 µM

Question: What about the “apparent Kd” value [2] of the same sequence?
Answer: 0.013 µM

Question: For “CUCCCACUAUCUGAUACCAGAGGAUAAACGUAGACUGGGAACAUGAGGAUCACCCAUGUCCUCCCUUGGCAGCAGGACUUAUCUC”, which “apparent Kd” value (designed as: OFF switch for theophylline, no ligand) is on record?
Answer: 0.0219 µM

Question: And the “apparent Kd” value (ligand present: theophylline, designed as: OFF switch for theophylline)?
Answer: 0.0383 µM

Question: What does the source list for “UUGUGGUAGGCGCAUACUCAUUUAUACAAGCGAGGACCGGUACGGCCGCCACUCGGAAUAAAACAUGAGGAUCACCCAUGUACCG”?
Answer: apparent Kd (designed as: OFF switch for tryptophan, no ligand): 0.0137 µM; apparent Kd (ligand present: tryptophan, designed as: OFF switch for tryptophan): 0.0191 µM

Question: “GCAGUAAGAGAGGAUAUGAUGGACGCAAGGGCGUCAGAAGGCUCUACAUGAGGAUCACCCAUGUGAAGUUCAUA” was tested. Which “apparent Kd” value [3] did it give?
Answer: 0.00612 µM

Question: And the “apparent Kd” value [4]?
Answer: 0.00652 µM

Question: Which “apparent Kd” value [1] does the source give for “UGAAUGCACCAGAAGGCUGGAAGAGUAUUUAACAGAGGAUAUGGAACAUAAAGAUCACAUGAGGAUCACCCAUGUACACAUAAC” here?
Answer: 0.0345 µM

Question: And the “apparent Kd” value [2]?
Answer: 0.0111 µM

Question: Which results are given for “UAAGCACAUGAGGAUCACCCAUGUGAGGAUAUGAGUGUCGGUCGAGAAGAGCGUCCAAUCAGAAGGCACAGGAU”?
Answer: apparent Kd [3]: 0.0129 µM; apparent Kd [4]: 0.0116 µM

Question: How did the “apparent Kd” value [5] turn out when “CCGCCCUACCGCGAUACCAGUACGGCAGUUAACAUGAGGAUCACCCAUGUGCAAACAUAAUACCCUUGGCAGCGCCUGAAUCCAU” was run?
Answer: 0.0177 µM

Question: And the “apparent Kd” value [6]?
Answer: 0.0173 µM

Question: What does the source list for “UCAUUUUUCACGGCCGCCACUUCAAGGUCCUGAGGCUGGGCAACACAUGAGGAUCACCCAUGUCGAAGGACCGGGUGAAGCUACC”?
Answer: apparent Kd [7]: 0.114 µM; apparent Kd [8]: 0.183 µM

Question: With “AAAUAAAUAGCAGGAUAUGGGAAACAUGAGGAUCACCCAUGUCAUAAAUAGCGAAAAUAACACAUCCAGAAGGGCAAGAAUCAA” as the sequence, how does the “apparent Kd” value [1] read?
Answer: 0.412 µM

Question: What about the “apparent Kd” value [2] of the same sequence?
Answer: 0.137 µM

Question: With “AUUAGCAUCCAAGGAUAUCAGUUGGCCCGCAGGUGAGAAGGUGGAUUCUGGGCGCCGCGUGGGACACAUGAGGAUCACCCAUGU” as the sequence, how does the “apparent Kd” value [3] read?
Answer: 0.0303 µM

Question: And the “apparent Kd” value [4]?
Answer: 0.026 µM

Question: For “GCAUUACAUGAGGAUCACCCAUGUCUAGAUACCAGAUUUGUUUGAAUCCCUUGGCAGCUAGUGGACCACCGUACACGACAUACUA”, which “apparent Kd” value [5] is on record?
Answer: 0.0451 µM

Question: And the “apparent Kd” value [6]?
Answer: 0.0249 µM

Question: What does the source list for “UCAGCUAGACAGGAUAUAGAGAAUCAAGAACAGCUAGAAGGGUCAACAUGAGGAUCACCCAUGUGGUGGUACUG”?
Answer: apparent Kd [3]: 0.477 µM; apparent Kd [4]: 0.445 µM

Question: “AACAUGGAUCAAGGAUAUGCAAAGCGCUCGAUAAACAUGAGGAUCACCCAUGUGGCAGUCACAACGCAGAAGGUGACUAUAAUA” was tested. Which “apparent Kd” value [1] did it give?
Answer: 0.0299 µM

Question: And the “apparent Kd” value [2]?
Answer: 0.0193 µM

Question: “CGCUACAUGAGGAUCACCCAUGUUACUCCGCGAGGACCGGUACGGCCGCCACUCGGCAGUUUGCGCCGCCGGAGGCACUCUUCAG” was tested. Which “apparent Kd” value [7] did it give?
Answer: 0.027 µM

Question: What about the “apparent Kd” value [8] of the same sequence?
Answer: 0.0331 µM

Question: What does the source list for “CGCCCAGUUACGGCCGCCACUUCGAUGGCAAAUGUCGAGCCUCCACAUGAGGAUCACCCAUGUCGAAGGACCGGGUACUGCUUGC”?
Answer: apparent Kd [7]: 0.0319 µM; apparent Kd [8]: 0.11 µM

Question: Which “apparent Kd” value [3] does the source give for “CGUGUACAUGAGGAUCACCCAUGUUAGGAUAUCUUACCAAAGUCGAGGUGACUCCGGGAGAGAAGGAACUGGCA” here?
Answer: 0.0786 µM

Question: And the “apparent Kd” value [4]?
Answer: 0.0791 µM

Question: Which “apparent Kd” value [1] does the source give for “CACGCCAGAUCUCAGGAUAUCCCACAUCAAACAUGAGGAUCACCCAUGUGACAUAUAUAGAACAUGGAGAAGGGAGCACAUGCGGC” here?
Answer: 0.209 µM

Question: And the “apparent Kd” value [2]?
Answer: 0.113 µM

Question: What does the source list for “UUUUACAUGAGGAUCACCCAUGUGCGGCGCCGAGGACCGGUACGGCCGCCACUCGCAUGGGCAUGCCGCGAUAUCAUUCCUGAAC”?
Answer: apparent Kd [7]: 0.0962 µM; apparent Kd [8]: 0.103 µM

Question: What does the source list for “CAAAUAUAGUCAGGAUAUGUUCGAAAGGGUGCACAUGAGGAUCACCCAUGUCAUAAGACACUAGCACAGAAGGGACCCGAGAGA”?
Answer: apparent Kd [3]: 0.149 µM; apparent Kd [4]: 0.141 µM

Question: What does the source list for “GACGAAUCGGCAGGAUAUCUAGAUGAGCCAGAAUGUAAUUGAGUUGACAUGAGGAUCACCCAUGUAGAGAAGGGCCCAUCCAUU”?
Answer: apparent Kd [3]: 0.0121 µM; apparent Kd [4]: 0.0207 µM

Question: With “CAAGCAUGAGAGAAGGUCCCAUCUAAACAUGAGGAUCACCCAUGUGAUACGGUGCUAUUGUGAAGGAAGGAUAUCUCAGUUAAU” as the sequence, how does the “apparent Kd” value [1] read?
Answer: 0.0617 µM

Question: What about the “apparent Kd” value [2] of the same sequence?
Answer: 0.0168 µM

Question: With “GGGUGACAUGAGGAUCACCCAUGUCAGGAUAUGGACUCGAAAUUAGGUAUGAAUCACGCCAGAAGGGACCGGGC” as the sequence, how does the “apparent Kd” value [3] read?
Answer: 0.055 µM

Question: What about the “apparent Kd” value [4] of the same sequence?
Answer: 0.044 µM

Question: “UGCCCUACAUGAGGAUCACCCAUGUACAUAACAUGAGUGCGCAGAAGGUAUGCGUUGAAGAGCCAUAAGGAUAUGCAAACCGUC” was tested. Which “apparent Kd” value [1] did it give?
Answer: 0.114 µM

Question: What about the “apparent Kd” value [2] of the same sequence?
Answer: 0.0711 µM

Question: For “AUUGAGACCUAGAAGGCGAAAACAUGAGGAUCACCCAUGUAGAUAACACCUACAUGAGCGAAAUACGAGGAUAUAGGAAAACUC”, which “apparent Kd” value [3] is on record?
Answer: 0.356 µM

Question: What about the “apparent Kd” value [4] of the same sequence?
Answer: 0.351 µM

Question: Which results are given for “CUAGGUCAGCUAGGAUAUACUUCUUGCAUGGAUGUAGAAGGAGCGAUAAGAUCUACAUGAGGAUCACCCAUGUUACUUAGGGUG”?
Answer: apparent Kd [3]: 0.29 µM; apparent Kd [4]: 0.131 µM

Question: “UGGAACAGUGUAAGGAUAUGGUACAAAAUAAACUCCCAGAAGGUACAUGAGGAUCACCCAUGUUAAUAAGACAA” was tested. Which “apparent Kd” value [3] did it give?
Answer: 0.0137 µM

Question: And the “apparent Kd” value [4]?
Answer: 0.0136 µM

Question: What does the source list for “CGACGUCACGUGAGGAUAUGAUUGCUGCAAAUCAGUCAGAAGGCACAUGAGGAUCACCCAUGUCACCAAUACGA”?
Answer: apparent Kd [3]: 0.00715 µM; apparent Kd [4]: 0.0103 µM

Question: Which “apparent Kd” value [1] does the source give for “ACCGGACAUGAGGAUCACCCAUGUCUUGCAUAGGUAGGAUAUGAAUCAAGGACUUGAUCAUCAGAAGGACCCAGGC” here?
Answer: 0.00844 µM

Question: And the “apparent Kd” value [2]?
Answer: 0.00713 µM

Question: How did the “apparent Kd” value [3] turn out when “UUUACAUGAGGAUCACCCAUGUUCCCUUGUGACACGUUUUUCAGAAGGACAGGCAUAAUUUGGAUGUAGGAUAUGAAUUAGUGC” was run?
Answer: 0.0249 µM

Question: What about the “apparent Kd” value [4] of the same sequence?
Answer: 0.0219 µM

Source: the EternaBench riboswitch data
